The source of these data is ChEMBL document CHEMBL2176993, “Jatrophane diterpenes from Euphorbia mellifera and their activity as P-glycoprotein modulators on multidrug-resistant mouse lymphoma and human colon adenocarcinoma cells” (J Nat Prod, 2012).

A short description of data set [1]: Induction of cell death in human COLO320 cells preincubated at 20 uM for 40 mins measured after 24 hrs using annexin V/propidium iodide staining by flow cytometry. It counts as functional, COLO 320. Put shortly:
(§1)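 COLO 320 MDR cells in RPMI 1640 with 10% FBS, at 2 × 10^5/mL, were exposed for 40 min at 37 °C, with 1% DMSO as the solvent control. Cells were washed twice in PBS, then kept in medium overnight at 37 °C, 5% CO2. After 24 h, supernatant and trypsin-detached cells were pelleted and resuspended in PBS. Annexin V-FITC/PI quadrants were read by flow cytometry.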

Data set [2] has as its target T1, ATP-dependent translocase ABCB1 (Homo sapiens, UniProt P08183). Briefly: Inhibition of MDR1-mediated rhodamine 123 uptake expressed in mouse L5178Y cells assessed as fluorescence activity ratio at 20 ug/mL after 10 mins by flow cytometry relative to parent cells. It is filed as cell-based. The note with it: in the assay text read “20 uM” for “20 ug/mL”. In a few lines:
(§2)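 Mouse L5178Y cells, parental and human MDR1-transfected (kept with 60 ng/mL colchicine), were held at 2 × 10^6/mL in serum-free McCoy's 5A and given compound (2, 6, 20, 60 μM) for 10 min at room temperature. […] Rhodamine-123 (5.2 μM final) followed for 20 min at 37 °C; cells were washed twice into PBS. FL-1 of 10 000 cells was read by flow cytometry. FAR = treated/untreated MDR versus PAR.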
For orientation: A flow cytometer gives signals particle by particle.

In data set [3] the target is T1, ATP-dependent translocase ABCB1. Kind of data set: Inhibition of MDR1-mediated rhodamine 123 uptake expressed in mouse L5178Y cells assessed as fluorescence activity ratio at 60 ug/mL after 10 mins by flow cytometry relative to parent cells. It is filed as cell-based. The note with it: in the assay text read “60 uM” for “60 ug/mL”. In a few lines: as §2
For data set [4] the target is unchanged. Briefly: Inhibition of MDR1-mediated rhodamine 123 uptake expressed in human COLO320 cells assessed as fluorescence activity ratio at 20 ug/mL after 10 mins by flow cytometry relative to parent cells. It is filed as cell-based. The note with it: in the assay text read “20 uM” for “20 ug/mL”. In a few lines:
(§3)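 COLO 320 MDR cells (and COLO 205) were held at 1 × 10^6/mL in serum-free RPMI 1640 and given compound (2 or 20 μM) for 10 min at room temperature. […] Rhodamine-123 (5.2 μM final) followed for 20 min at 37 °C; cells were washed twice into PBS. FL-1 of 10 000 cells was read by flow cytometry. FAR was calculated from treated/untreated resistant versus sensitive cells.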

Data set [5] relates to COLO 320. Briefly: Induction of apoptosis in human COLO320 cells preincubated assessed as late apoptosis at 20 uM for 40 mins measured after 24 hrs using annexin V/propidium iodide staining by flow cytometry. It is filed as functional. Put shortly: (§4)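 COLO 320 MDR cells at 2 × 10^5/mL were exposed to agent for 40 min at 37 °C, with 1% DMSO as solvent control. Cells were then washed twice in PBS and cultured overnight at 37 °C, 5% CO2. After 24 h, supernatant and trypsin-detached cells were pooled and centrifuged. Staining used an annexin V-FITC/propidium iodide kit (rapid protocol), read immediately by flow cytometry.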

In data set [6] the target is T1, ATP-dependent translocase ABCB1. Briefly: Inhibition of MDR1-mediated rhodamine 123 uptake expressed in mouse L5178Y cells assessed as fluorescence activity ratio at 6 uM after 10 mins by flow cytometry relative to parent cells.
The target is the same in data set [7]. Kind of data set: Inhibition of MDR1-mediated rhodamine 123 uptake expressed in human COLO320 cells assessed as fluorescence activity ratio at 2 uM after 10 mins by flow cytometry relative to parent cells.
Data set [8] deals with COLO 320. Briefly: Induction of apoptosis in human COLO320 cells preincubated assessed as early apoptosis at 20 uM for 40 mins measured after 24 hrs using annexin V/propidium iodide staining by flow cytometry. It is filed as functional. In a few lines:
as §4

In data set [9] the target is T1, ATP-dependent translocase ABCB1. Kind of data set: Inhibition of MDR1-mediated rhodamine 123 uptake expressed in mouse L5178Y cells assessed as fluorescence activity ratio at 2 uM after 10 mins by flow cytometry relative to parent cells.
Data set [10] has the same target. Kind of data set: Inhibition of MDR1-mediated rhodamine 123 uptake expressed in human COLO320 cells assessed as fluorescence activity ratio at 2 ug/mL after 10 mins by flow cytometry relative to parent cells. It counts as cell-based. As to conditions: in the assay text read “2 uM” for “2 ug/mL”. Put shortly: as §3
For data set [11] the target is unchanged. Kind of data set: Inhibition of MDR1-mediated rhodamine 123 uptake expressed in mouse L5178Y cells assessed as fluorescence activity ratio at 2 ug/mL after 10 mins by flow cytometry relative to parent cells. It counts as cell-based. The note with it: in the assay text read “2 uM” for “2 ug/mL”. In a few lines:
as §2

Data set [12] concerns COLO 320. Kind of data set: Induction of apoptosis in human COLO320 cells preincubated assessed as early apoptosis at 200 uM for 40 mins measured after 24 hrs using annexin V/propidium iodide staining by flow cytometry. It counts as functional. Put shortly:
as §4

In data set [13] the test system is COLO 320. Briefly: Induction of apoptosis in human COLO320 cells preincubated assessed as late apoptosis at 200 uM for 40 mins measured after 24 hrs using annexin V/propidium iodide staining by flow cytometry. It counts as functional. In a few lines: as §4
A short description of data set [14]: Induction of cell death in human COLO320 cells preincubated at 200 uM for 40 mins measured after 24 hrs using annexin V/propidium iodide staining by flow cytometry. It is filed as functional, COLO 320. In a few lines: as §1

T1 sequence (P08183 whole entry): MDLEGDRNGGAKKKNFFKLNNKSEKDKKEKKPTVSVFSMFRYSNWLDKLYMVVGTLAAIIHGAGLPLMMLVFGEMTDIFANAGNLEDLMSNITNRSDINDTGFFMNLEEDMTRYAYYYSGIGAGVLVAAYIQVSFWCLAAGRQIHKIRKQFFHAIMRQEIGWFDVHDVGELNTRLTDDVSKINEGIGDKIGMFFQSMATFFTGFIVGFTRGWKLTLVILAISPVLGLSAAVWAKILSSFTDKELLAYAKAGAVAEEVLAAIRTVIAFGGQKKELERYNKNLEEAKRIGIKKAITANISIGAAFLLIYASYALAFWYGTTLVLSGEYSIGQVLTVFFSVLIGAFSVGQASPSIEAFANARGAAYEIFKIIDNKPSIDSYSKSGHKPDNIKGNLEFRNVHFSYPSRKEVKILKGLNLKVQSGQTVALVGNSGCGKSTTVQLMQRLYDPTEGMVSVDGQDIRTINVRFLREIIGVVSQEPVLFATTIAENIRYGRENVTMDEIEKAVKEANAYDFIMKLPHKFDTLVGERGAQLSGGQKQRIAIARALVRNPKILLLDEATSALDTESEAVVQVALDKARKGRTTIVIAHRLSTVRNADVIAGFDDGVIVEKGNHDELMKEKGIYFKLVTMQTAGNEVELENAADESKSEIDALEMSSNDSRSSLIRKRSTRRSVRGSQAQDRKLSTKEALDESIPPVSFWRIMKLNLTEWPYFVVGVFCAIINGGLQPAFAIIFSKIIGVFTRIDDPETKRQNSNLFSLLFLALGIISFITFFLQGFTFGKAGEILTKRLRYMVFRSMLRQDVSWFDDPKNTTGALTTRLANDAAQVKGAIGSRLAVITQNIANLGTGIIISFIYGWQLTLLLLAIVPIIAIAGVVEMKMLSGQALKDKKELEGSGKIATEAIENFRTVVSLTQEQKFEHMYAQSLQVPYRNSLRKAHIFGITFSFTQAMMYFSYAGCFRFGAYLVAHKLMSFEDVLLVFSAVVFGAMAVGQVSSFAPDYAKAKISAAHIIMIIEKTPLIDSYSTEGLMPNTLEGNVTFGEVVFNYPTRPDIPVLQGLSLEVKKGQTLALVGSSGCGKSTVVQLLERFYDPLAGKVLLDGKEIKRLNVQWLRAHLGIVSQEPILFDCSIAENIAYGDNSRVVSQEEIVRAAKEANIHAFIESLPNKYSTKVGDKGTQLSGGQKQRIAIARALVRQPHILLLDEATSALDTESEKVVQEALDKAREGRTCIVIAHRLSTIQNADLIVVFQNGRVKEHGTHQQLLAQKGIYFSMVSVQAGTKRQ

`CC(=O)O[C@H]1[C@H](OC(C)=O)/C(C)=C\[C@H]2[C@@H](OC(=O)c3ccccc3)[C@@H](C)C[C@]2(OC(C)=O)[C@@H](OC(C)=O)[C@@H](C)/C=C/C(C)(C)[C@@H]1OC(C)=O` (relative stereo) [EUPHOMELLIFERENE A]: the Activity is reported as 1.11% in [1], 7.7% with COLO 320 [5] and 5.39% with COLO 320 [8]. The Ratio in data set [2] turned out to be 23.1; in [3] it was 82.2; in data set [4], 5.5; in data set [6], 12.4; in [7], 2; in data set [9], 1.2.

Take `CC(=O)O[C@@H]1[C@@H](OC(C)=O)C(C)(C)/C=C/[C@H](C)C(=O)[C@@]2(OC(C)=O)C[C@@H](C)[C@H](OC(=O)c3ccccc3)/C2=C/[C@](C)(O)[C@H]1OC(C)=O`: the Activity in data set [1] is listed as 0.9%; in the data set with COLO 320 [5] it was 4.6%; with COLO 320 [8], 4.4%. Also, the Ratio worked out at 10.1 in data set [2]; 43.4 in data set [3]; 3 in data set [4]; 1.4 in [6]; 0.7 in data set [10]; 0.9 in [11].

Take `c1ccc2c(c1)Nc1c(ccc3ccccc13)S2`: the Activity with COLO 320 [12] stood at 17.55%; in the data set with COLO 320 [13] it was 58.56%; in data set [14], 3.24%.

With `CC(=O)O[C@H]1[C@H](OC(C)=O)/C(C)=C\[C@H]2[C@@H](OC(=O)c3ccccc3)[C@@H](C)C[C@]2(O)[C@@H](OC(C)=O)[C@@H](C)/C=C/C(C)(C)[C@@H]1OC(C)=O` (relative stereo) [EUPHOMELLIFERENE B], the Activity came to 1.11% in data set [1], 4.93% in the data set on COLO 320 [5] and 3% in the data set with COLO 320 [8]. Further, the Ratio in data set [2] worked out at 1.6; in [3], 36.1; in [4], 2.8; in [6], 1.4; in data set [10], 0.8; in data set [11], 1.1.

Consider `CC(=O)O[C@H]1[C@H](OC(C)=O)/C(C)=C\[C@H]2[C@@H](OC(=O)c3ccccc3)[C@H](C)C[C@]2(O)C(=O)[C@@H](C)/C=C/C(C)(C)[C@@H]1OC(C)=O` (relative stereo) [EUPHOMELLIFERINE], for which the values for the Activity (in data set [1]; in the data set with COLO 320 [5]; in the data set with COLO 320 [8]) were 0.74%, 4.97% and 6.72%, respectively. Further, the Ratio is recorded as 12.1 in data set [2]; 72.9 in [3]; 5.1 in [4]; 2.9 in data set [6]; 1.1 in data set [10]; 1.1 in data set [11].
